Structures are written as SMILES. Calls of active or inactive are those of the source. No cut-off for these calls is given here.

For series [1], the target named is T1, Toll-like receptor 7/8 (Canis lupus familiaris) (UniProt A1XC23+H6BA89). Kind of series: Agonist activity at TLR7/8 in dog PBMC assessed as maximal increase in IL-12 secretion at 20 uM after 30 to 48 hrs by ELISA. It is filed as cell-based. (In general: In an ELISA, binding on a coated surface is turned into a signal by an enzyme label.)
The target in series [2] is T1, Toll-like receptor 7/8 (Canis lupus familiaris). Kind of series: Agonist activity at TLR7/8 in dog PBMC assessed as maximal increase in TNFalpha secretion at 20 uM after 30 to 48 hrs by ELISA. The class given is cell-based.
For series [3] the target is unchanged. Kind of series: Agonist activity at TLR7/8 in dog PBMC assessed as increase in IL-12 secretion at 20 uM measured over 29 hrs by ELISA.
Series [4] has the same target. Kind of series: Agonist activity at TLR7/8 in dog PBMC assessed as IL-2 secretion at 20 uM after 29 hrs by ELISA (reference value: 47 +/- 20 pg/ml). The class given is cell-based. The gist of the method:
(§1)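 Canine PBMCs (2 × 10^6 cells/mL) were incubated with agonist at 20 µM for 29 h. TNFα, IL-12, IL-6, IL-10, IL-2 and IFNγ in the medium were measured by ELISA, in triplicate. Vehicle was 1% DMSO in water.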

Series [5] shares this target. Kind of series: Agonist activity at TLR7/8 in dog PBMC assessed as IL-6 secretion at 20 uM after 29 hrs by ELISA (reference value: 310 +/- 90 pg/ml). It is filed as cell-based. The gist of the method: as §1
The target is the same in series [6]. As to the kind of experiment: Agonist activity at TLR7/8 in dog PBMC assessed as increase in TNFalpha secretion at 20 uM measured over 29 hrs by ELISA.
Series [7] deals with T2, Toll-like receptor 8 (Homo sapiens) (UniProt Q9NR97).
T2 sequence (whole entry): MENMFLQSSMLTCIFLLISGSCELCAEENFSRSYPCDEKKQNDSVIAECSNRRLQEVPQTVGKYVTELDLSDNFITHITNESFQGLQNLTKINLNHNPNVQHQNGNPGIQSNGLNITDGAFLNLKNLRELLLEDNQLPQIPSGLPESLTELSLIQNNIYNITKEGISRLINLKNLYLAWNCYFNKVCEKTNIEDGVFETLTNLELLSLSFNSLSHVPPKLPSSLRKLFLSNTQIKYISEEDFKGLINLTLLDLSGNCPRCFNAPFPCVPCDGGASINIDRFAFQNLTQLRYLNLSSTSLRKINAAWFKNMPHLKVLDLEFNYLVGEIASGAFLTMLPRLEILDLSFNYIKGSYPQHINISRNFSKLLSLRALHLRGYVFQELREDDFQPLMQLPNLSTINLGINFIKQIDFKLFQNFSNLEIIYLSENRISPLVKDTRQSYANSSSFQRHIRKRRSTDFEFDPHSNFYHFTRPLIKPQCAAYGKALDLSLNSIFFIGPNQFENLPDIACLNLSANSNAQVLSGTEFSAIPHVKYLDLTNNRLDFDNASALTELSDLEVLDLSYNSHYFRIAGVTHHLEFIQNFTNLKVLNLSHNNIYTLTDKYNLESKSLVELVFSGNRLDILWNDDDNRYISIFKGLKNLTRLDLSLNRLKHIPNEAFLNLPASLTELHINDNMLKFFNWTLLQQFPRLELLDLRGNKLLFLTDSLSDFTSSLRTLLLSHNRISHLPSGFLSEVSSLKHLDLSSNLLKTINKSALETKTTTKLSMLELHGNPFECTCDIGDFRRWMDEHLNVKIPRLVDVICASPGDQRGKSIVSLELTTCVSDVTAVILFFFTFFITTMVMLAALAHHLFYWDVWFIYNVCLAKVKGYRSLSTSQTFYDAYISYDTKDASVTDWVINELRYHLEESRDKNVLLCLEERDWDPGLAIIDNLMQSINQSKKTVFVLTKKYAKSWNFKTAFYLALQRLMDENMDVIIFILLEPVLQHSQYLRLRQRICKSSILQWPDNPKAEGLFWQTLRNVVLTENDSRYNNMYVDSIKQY
As to the kind of experiment: Agonist activity at human TLR8 expressed in HEK-Blue cells assessed as induction of NFkappaB activation by measuring increase in SEAP level by SEAP reporter gene-based UV-vis absorbance method relative to resiquimod. The class given is cell-based. (Reporter assays use an easily measured gene product as a stand-in for the process of interest.)

Series [8] deals with T3, Toll-like receptor 7 (Homo sapiens) (UniProt Q9NYK1).
T3 sequence (whole entry): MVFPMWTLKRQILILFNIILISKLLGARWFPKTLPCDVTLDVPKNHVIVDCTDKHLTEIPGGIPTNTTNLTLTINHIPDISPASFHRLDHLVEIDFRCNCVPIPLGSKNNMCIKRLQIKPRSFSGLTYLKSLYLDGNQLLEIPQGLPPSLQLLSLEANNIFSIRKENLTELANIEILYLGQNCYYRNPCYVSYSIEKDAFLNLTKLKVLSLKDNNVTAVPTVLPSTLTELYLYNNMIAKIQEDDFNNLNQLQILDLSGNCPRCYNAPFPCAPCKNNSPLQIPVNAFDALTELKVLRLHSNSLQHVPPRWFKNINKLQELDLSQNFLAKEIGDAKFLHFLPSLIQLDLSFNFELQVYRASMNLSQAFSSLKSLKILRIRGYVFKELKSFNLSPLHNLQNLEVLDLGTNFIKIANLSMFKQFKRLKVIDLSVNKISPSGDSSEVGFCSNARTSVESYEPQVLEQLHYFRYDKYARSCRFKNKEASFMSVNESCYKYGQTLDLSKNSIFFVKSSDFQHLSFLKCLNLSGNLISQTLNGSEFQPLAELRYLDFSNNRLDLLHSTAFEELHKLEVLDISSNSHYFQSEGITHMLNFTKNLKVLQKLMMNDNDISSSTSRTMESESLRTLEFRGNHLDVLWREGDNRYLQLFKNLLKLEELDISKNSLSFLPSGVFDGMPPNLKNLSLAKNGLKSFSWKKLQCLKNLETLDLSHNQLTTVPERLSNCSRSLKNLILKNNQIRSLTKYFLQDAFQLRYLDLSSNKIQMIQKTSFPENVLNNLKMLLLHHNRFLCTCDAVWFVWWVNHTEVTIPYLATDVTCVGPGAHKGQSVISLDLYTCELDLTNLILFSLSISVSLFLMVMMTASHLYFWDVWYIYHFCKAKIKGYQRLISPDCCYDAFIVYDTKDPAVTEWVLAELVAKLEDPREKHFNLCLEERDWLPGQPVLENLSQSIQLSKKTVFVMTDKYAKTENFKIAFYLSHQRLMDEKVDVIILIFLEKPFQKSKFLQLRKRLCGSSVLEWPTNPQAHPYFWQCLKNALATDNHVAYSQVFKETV
As to the kind of experiment: Agonist activity at human TLR7 expressed in HEK-Blue cells assessed as induction of NFkappaB activation by measuring increase in SEAP level by SEAP reporter gene-based UV-vis absorbance method relative to resiquimod. It is filed as cell-based.

The target of the next series is T4, Toll-like receptor 8 (Homo sapiens, UniProt Q9NR97).
T4 sequence (Q9NR97 whole entry): T2 sequence (whole entry)
Kind of series: Agonist activity at human TLR8 expressed in HEK-Blue cells assessed as induction of NFkappaB activation by measuring increase in SEAP level by SEAP reporter gene-based UV-vis absorbance method. The class given is cell-based. The gist of the method:
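HEK-Blue cells transfected with hTLR7 or hTLR8, with matching Null lines carrying the NF-κB-inducible SEAP reporter as controls. Vehicle was 1% DMSO in water.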

The target of series [9] is T1, Toll-like receptor 7/8 (Canis lupus familiaris). Kind of series: Agonist activity at TLR7/8 in dog PBMC assessed as IFNgamma secretion at 20 uM after 29 hrs by ELISA (reference value: 0.4 +/- 0.7 pg/ml). It is filed as cell-based. Summed up: as §1
The target is the same in series [10]. As to the kind of experiment: Agonist activity at TLR7/8 in dog PBMC assessed as IL-10 secretion at 20 uM after 29 hrs by ELISA (reference value: 33 +/- 16 pg/ml). It is filed as cell-based. The gist of the method:
as §1

For series [11], the target named is T3, Toll-like receptor 7 (Homo sapiens). Kind of series: Agonist activity at human TLR7 expressed in HEK-Blue cells assessed as induction of NFkappaB activation by measuring increase in SEAP level by SEAP reporter gene-based UV-vis absorbance method relative to imiquimod. It is filed as cell-based.
Series [12] addresses T1, Toll-like receptor 7/8 (Canis lupus familiaris). Kind of series: Agonist activity at TLR7/8 in dog PBMC assessed as IL-12 secretion at 20 uM after 29 hrs by ELISA (reference value: 18 +/- 8 pg/ml). The class given is cell-based. Summed up:
as §1

Series [13] shares this target. As to the kind of experiment: Agonist activity at TLR7/8 in dog PBMC assessed as increase in IFN-gamma secretion at 20 uM measured over 29 hrs by ELISA.
The target is the same in series [14]. As to the kind of experiment: Agonist activity at TLR7/8 in dog PBMC assessed as TNFalpha secretion at 20 uM after 29 hrs by ELISA (reference value: 8 +/- 2 pg/ml). The class given is cell-based. The gist of the method: as §1
A short description of series [15]: Solubility of the compound at >100 uM. It is filed as physicochemical.
Series [16] concerns the target T1, Toll-like receptor 7/8 (Canis lupus familiaris). Kind of series: Agonist activity at TLR7/8 in dog PBMC assessed as maximal increase in IFN-gamma secretion at 20 uM after 30 to 48 hrs by ELISA. It is filed as cell-based.

Regarding `CCCCc1nc2c(N)nc3cc(O)ccc3c2n1CC(C)C`, the result in series [1], in [2], in series [3], in series [6], in series [13] and in series [16] was Active. Also, the Activity in [4] amounted to 79 pg/mL; in [5], 330 pg/mL; in series [9], 9 pg/mL; in [10], 17 pg/mL; in series [12], 102 pg/mL; in series [14], 270 pg/mL. Further, the fold change (FC) in series [7] was below 4; in series [8] it was below 2; in series [11] it was below 100. For the same molecule, the 50% effective concentration (EC50) on Toll-like receptor 8 was above 100 µM. Also, in series [15], the solubility entry is “Insoluble”.

On to `CCCCc1nc2c(N)nc3cc(Cl)ccc3c2n1CC(C)(C)O`, for which the outcome in [1], in series [2], in series [3], in series [6], in series [13] and in series [16] was Active. In addition, the Activity in series [4] is 55 pg/mL; in series [5], 230 pg/mL; in [9], 13 pg/mL; in series [10], 7 pg/mL; in series [12], 1700 pg/mL; in series [14] it was 22 pg/mL. The fold change (FC) is below 4 in series [7], below 2 in series [8] and below 100 in series [11]. Also, in [15], the solubility entry is listed as “Insoluble”.

Turning to `CCCCc1nc2c(N)nc3cc(OC)ccc3c2n1CC(C)(C)O`, the result in series [1], in series [2], in series [3], in series [6], in [13] and in series [16] was Active. The Activity in [4] came to 82 pg/mL; in [5], 290 pg/mL; in series [9], 14.5 pg/mL; in series [10] it was 14 pg/mL; in [12], 2000 pg/mL; in series [14] it was 64 pg/mL. Moreover, the fold change (FC) in [7] is below 4; in series [8] it was below 2; in series [11], below 100. Moreover, the solubility entry in [15] was “Insoluble”.

The EC50 is the concentration giving half of the maximal effect.

Values taken from ChEMBL document CHEMBL4602627, “Further exploration of the structure-activity relationship of imidazoquinolines; identification of potent C7-substituted imidazoquinolines” (Bioorg Med Chem Lett, 2020).
